From ChEMBL document CHEMBL1938385, “Identification of Trypanosoma brucei leucyl-tRNA synthetase inhibitors by pharmacophore- and docking-based virtual screening and synthesis” (Bioorg Med Chem, 2012)

Assays:
[1] = Inhibition of Trypanosoma brucei LeuRS preincubated for 20 mins prior to reaction initiation by aminoacylation assay
Method in brief: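 Enzyme, compound, tRNA and 0.003 mCi/mL [¹⁴C]-leucine were incubated 20 min at 37 °C, then 4 mM ATP was added to start the reaction. Precipitated [¹⁴C]-Leu-tRNA^Leu on dried filter paper was measured by scintillation counting.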

[2] = Inhibition of human LeuRS
[3] = Inhibition of Escherichia coli LeuRS
[4] = Inhibition of Staphylococcus aureus LeuRS

SMILES	IC50 [1] [µM]	further results
CCc1ccc(C2C(C(=O)c3ccc(OC)cc3)=C(O)C(=O)N2Cc2ccc(C(=O)O)cc2)cc1 (stereo unspecified)	656	
COc1ccc(C(=O)C2=C(O)C(=O)N(CCc3c[nH]c4ccccc34)C2c2ccccc2Cl)cc1 (stereo unspecified)	125	
CCc1ccc(C2C(C(=O)c3ccc(OC)cc3)=C(O)C(=O)N2c2ccc(CN)cc2)cc1 (stereo unspecified)	> 1000	
CC(C)C[C@H](N)C(=O)NS(=O)(=O)OC[C@H]1O[C@@H](c2nc(CCc3cccc(Oc4ccccc4)c3)ns2)[C@H](O)[C@@H]1O		IC50 [2]: 1.15 µM; IC50 [3]: 0.006 µM; IC50 [4]: 0.1 µM
CCc1ccc(C2C(C(=O)c3ccc(OC)cc3)=C(O)C(=O)N2c2ccc(CNC(=O)OC(C)(C)C)cc2)cc1 (stereo unspecified)	102	
COc1ccc(C(=O)C2=C(O)C(=O)N(CCc3c[nH]c4ccccc34)C2c2cccc(F)c2)cc1 (stereo unspecified)	170	
CCCCCC1C(C(=O)c2ccc(OC)cc2)=C(O)C(=O)N1CCc1c[nH]c2ccccc12 (stereo unspecified)	111	
CC[C@H](C)[C@H](N)C(=O)NS(=O)(=O)CC(=O)O[C@H]1CC[C@H]2C(C(N)=O)=CN(C)C[C@@H]12		IC50 [4]: 0.42 µM
COc1ccc(C(=O)C2=C(O)C(=O)N(CCc3c[nH]c4ccccc34)C2c2ccc3ccccc3c2)cc1 (stereo unspecified)	85.5	
CCc1ccc(C2C(C(=O)c3ccc(OC)cc3)=C(O)C(=O)N2Cc2ccc3c(c2)OCO3)cc1 (stereo unspecified)	174	
CCCCc1ccc(C2C(C(=O)c3ccc(OC)cc3)=C(O)C(=O)N2CCc2c[nH]c3ccccc23)cc1 (stereo unspecified)	43.9	
CCc1ccc(C2C(C(=O)c3cccc4ccccc34)=C(O)C(=O)N2CCc2c[nH]c3ccccc23)cc1 (stereo unspecified)	80	
CC(C)C[C@H](N)C(=O)NS(=O)(=O)OC[C@H]1O[C@@H](c2nc(CCc3ccccc3)ns2)[C@H](O)[C@@H]1O		IC50 [2]: 0.73 µM; IC50 [3]: < 0.002 µM; IC50 [4]: 0.09 µM
COc1ccc(C(=O)C2=C(O)C(=O)N(CCc3c[nH]c4ccccc34)C2c2ccc(C(C)C)cc2)cc1 (stereo unspecified)	90.5	
COc1ccc(C(=O)C2=C(O)C(=O)N(CCc3c[nH]c4ccccc34)C2c2ccc(C(C)(C)C)cc2)cc1 (stereo unspecified)	94.5	
CC(C)Cc1ccc(C2C(C(=O)c3ccc(F)cc3F)=C(O)C(=O)N2CCc2c[nH]c3ccccc23)cc1 (stereo unspecified)	175	
CCc1ccc(C2C(C(=O)c3ccc(OC)cc3)=C(O)C(=O)N2CCc2c[nH]c3ccccc23)cc1 (stereo unspecified)	71.4	
COc1ccc(C(=O)C2=C(O)C(=O)N(CCc3c[nH]c4ccccc34)C2c2ccc(C(F)(F)F)cc2)cc1 (stereo unspecified)	68.1	
CC(C)C[C@H](N)C(=O)NS(=O)(=O)OC[C@H]1O[C@@H](c2nc(-c3ccc(Oc4ccccc4)cc3)ns2)[C@H](O)[C@@H]1O		IC50 [2]: 0.6 µM; IC50 [3]: 0.0016 µM; IC50 [4]: 0.054 µM
O=C(C1=C(O)C(=O)N(CCc2c[nH]c3ccccc23)C1c1ccc(Cl)cc1)c1ccc(F)cc1 (stereo unspecified)	> 1000	
CC(C)Cc1ccc(C2C(C(=O)c3ccc(Cl)cc3)=C(O)C(=O)N2CCc2c[nH]c3ccccc23)cc1 (stereo unspecified)	41	

SMILES	IC50 [1] [µM]	further results
COc1ccc(C(=O)C2=C(O)C(=O)N(CCc3c[nH]c4ccccc34)C2c2ccc(F)cc2)cc1 (stereo unspecified)	64.7	
COc1ccc(C(=O)C2=C(O)C(=O)N(CCc3c[nH]c4ccccc34)C2c2ccc(-c3ccccc3)cc2)cc1 (stereo unspecified)	43.1	
CCc1ccc(C2C(C(=O)c3ccc(OC)cc3)=C(O)C(=O)N2CCCNC(=O)CC(C)C)cc1 (stereo unspecified)	> 1000	
CC[C@H](C)[C@H](N)C(=O)NS(=O)(=O)CC(=O)N[C@]1(C(=O)OC)[C@@H]2CN(C)C=C(C(N)=O)[C@@H]2C[C@@H]1O		IC50 [4]: 186 µM
CC[C@H](C)[C@H](N)C(=O)NS(=O)(=O)OC[C@H]1O[C@@H](c2nc(-c3ccccc3)ns2)[C@H](O)[C@@H]1O		IC50 [2]: 200 µM; IC50 [3]: 1 µM; IC50 [4]: > 20 µM
COc1ccc(C(=O)C2=C(O)C(=O)N(CCc3c[nH]c4ccccc34)C2c2ccccc2OC)cc1 (stereo unspecified)	190	
COc1ccc(C(=O)C2=C(O)C(=O)N(CCc3c[nH]c4ccccc34)C2c2ccc(C)cc2)cc1 (stereo unspecified)	117	
CCc1ccc(C2C(C(=O)c3ccc(OC)cc3)=C(O)C(=O)N2CCCNC(=O)OC(C)(C)C)cc1 (stereo unspecified)	269	
CCc1ccc(C2C(C(=O)c3ccc(OC)cc3)=C(O)C(=O)N2CCCn2ccnc2)cc1 (stereo unspecified)	716	
CCc1ccc(C2C(C(=O)c3ccc(OC)cc3)=C(O)C(=O)N2CCCN)cc1 (stereo unspecified)	> 1000	
COc1ccc(C(=O)C2=C(O)C(=O)N(CCc3c[nH]c4ccccc34)C2c2ccc(F)cc2Br)cc1 (stereo unspecified)	110	
COc1ccc(C(=O)C2=C(O)C(=O)N(CCc3c[nH]c4ccccc34)C2c2ccc(OC)cc2)cc1 (stereo unspecified)	334	
O=C(C1=C(O)C(=O)N(CCc2c[nH]c3ccccc23)C1c1cccc(O)c1)c1ccc(Cl)cc1 (stereo unspecified)	588	
COc1ccc(C(=O)C2=C(O)C(=O)N(CCc3c[nH]c4ccccc34)C2c2ccccc2F)cc1 (stereo unspecified)	269	
COc1ccc(C(=O)C2=C(O)C(=O)N(CCc3c[nH]c4ccccc34)C2c2ccc(Cl)cc2)cc1 (stereo unspecified)	86.9	
CC[C@H](C)[C@H](N)C(=O)NS(=O)(=O)OCc1oc(-c2nc(-c3ccccc3)cs2)c(O)c1O		IC50 [2]: 0.6 µM; IC50 [3]: 0.0016 µM
COc1ccc(C(=O)C2=C(O)C(=O)N(CCc3c[nH]c4ccccc34)C2c2ccccc2)cc1 (stereo unspecified)	260	
COc1ccc(C(=O)C2=C(O)C(=O)N(CCc3c[nH]c4ccccc34)C2c2ccc(CC(C)C)cc2)cc1 (stereo unspecified)	31.9	
O=C(C1=C(O)C(=O)N(CCc2c[nH]c3ccccc23)C1c1ccccc1)c1ccc(F)cc1 (stereo unspecified)	> 1000	
COc1ccccc1C1C(C(=O)c2ccc(Cl)cc2)=C(O)C(=O)N1CCc1c[nH]c2ccccc12 (stereo unspecified)	107	
O=C(C1=C(O)C(=O)N(CCc2c[nH]c3ccccc23)C1c1cccc(F)c1)c1ccccc1 (stereo unspecified)	> 1000	
